Assay results pooled from the literature.
Compare with care: the assays were run in different laboratories.
Target: Rhodopsin kinase GRK7 (GRK7, Homo sapiens, UniProt Q8WTQ7)
Residues used in one study (Q8WTQ7 1-553): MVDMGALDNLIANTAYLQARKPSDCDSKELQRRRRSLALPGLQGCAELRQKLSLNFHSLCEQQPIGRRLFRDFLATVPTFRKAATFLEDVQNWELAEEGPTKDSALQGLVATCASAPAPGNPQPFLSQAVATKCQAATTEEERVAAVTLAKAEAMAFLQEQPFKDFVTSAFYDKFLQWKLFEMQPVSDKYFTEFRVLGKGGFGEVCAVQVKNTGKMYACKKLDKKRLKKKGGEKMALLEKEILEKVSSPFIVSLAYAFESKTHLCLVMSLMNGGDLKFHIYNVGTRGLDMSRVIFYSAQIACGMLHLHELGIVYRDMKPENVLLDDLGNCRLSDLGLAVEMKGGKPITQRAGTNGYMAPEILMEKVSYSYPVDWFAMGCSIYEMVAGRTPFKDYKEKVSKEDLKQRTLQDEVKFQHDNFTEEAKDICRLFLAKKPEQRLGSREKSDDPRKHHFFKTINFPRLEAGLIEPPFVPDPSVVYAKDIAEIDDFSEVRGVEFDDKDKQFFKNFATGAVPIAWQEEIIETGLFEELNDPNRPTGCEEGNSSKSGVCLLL

| SMILES | test | setting | remaining binding |
| --- | --- | --- | --- |
| CCN1CCN(Cc2ccc(C(=O)Nc3ccc(C)c(Oc4ccc5c(c4)CC(=O)N5)c3)cc2C(F)(F)F)CC1 | binding, competition with immobilised ligand | 1 µM | 100% |
| CN(CCCC(F)(F)F)c1nccc(-c2cnn3ncccc23)n1 | binding | 1 µM | 93% |
| CCCOc1ccc([C@@H]2[C@@H](C(=O)O)[C@H](c3ccc4c(c3)OCO4)CN2CC(=O)Nc2c(CC)cccc2CC)cc1 | cell-free assay, competition with immobilised ligand | 1 µM | 99% |
| O=C(NCCCN1CCOCC1)c1ccc(Nc2ncc(Cl)c(-c3ccc(Cl)s3)n2)cc1 | binding, competition with immobilised ligand | 1 µM | 90% |
| CN(C)c1nccc(-c2cnn3ncccc23)n1 | binding | 1 µM | 100% |
| c1cncc(-c2cccc(Nc3nccc(NC4CCCCC4)n3)c2)c1 | binding, competition with immobilised ligand | 10 µM | 16% |
| O=C(NCC1CCOCC1)c1n[nH]cc1NC(=O)c1c(F)cccc1F | binding, competition with immobilised ligand | 1 µM | 89% |
| COc1cnc(Nc2cccc(S(N)(=O)=O)c2)nc1N1CCN(c2ccccc2)C(=O)C1 | binding, competition with immobilised ligand | 1 µM | 61% |
| COc1cc(-c2cn(C3CCc4ccccc4N(CC(F)(F)F)C3=O)nn2)ccc1-n1ccc(C)n1 (stereo not shown) | cell-free assay, competition with immobilised ligand | 1 µM | 87% |
| COc1ncc2cc3ccccc3nc2c1C#N | cell-free assay, competition with immobilised ligand | 5 µM | 100% |
| Cc1cnc(Nc2ccc(C(=O)N3CCC(N4CCCC4)CC3)cc2)nc1-c1cc2ccccc2s1 | binding, competition with immobilised ligand | 1 µM | 29% |
| CN(C)CC#Cc1ccc(OCCCc2sc(N3CCc4cccc(C(=O)Nc5nc6ccccc6s5)c4C3)nc2C(=O)O)c(F)c1 | cell-free assay, competition with immobilised ligand | 1 µM | 97% |
| C[C@H]1CCN(c2nccc(-c3cnn4ncccc34)n2)C1 | binding | 1 µM | 78% |
| NS(=O)(=O)c1cc(NC(=O)Cc2ccccc2)ccc1Oc1cccc(Cl)c1 | cell-free assay, competition with immobilised ligand | 1 µM | 77% |
| CC1CCCN1c1nccc(-c2cnn3ncccc23)n1 (stereo not shown) | binding | 1 µM | 100% |
| O=C(NCCCC1CCCCC1)c1ccc(CNC(=O)c2cnn(-c3ccccc3)c2C(F)(F)F)cc1 | cell-free assay, competition with immobilised ligand | 0.1 µM | 100% |
| N[C@@H]1CCN(c2nccc(-c3cnn4ncccc34)n2)C1 | binding | 1 µM | 100% |
| C[C@H](c1ccc(F)cc1)N(Cc1cccc(C(=O)O)c1)C(=O)c1cnc2ccccc2c1 | cell-free assay, competition with immobilised ligand | 1 µM | 100% |
| F[C@@H]1CCN(c2nccc(-c3cnn4ncccc34)n2)C1 | binding | 1 µM | 100% |
| O=C(c1ccc(Nc2ncc(Cl)c(-c3ccc(Cl)s3)n2)cc1)N1CCC(N2CCCC2)CC1 | binding, competition with immobilised ligand | 1 µM | 84% |
| CN(C)c1ncc(F)c(-c2cnn3ncccc23)n1 | binding | 1 µM | 100% |
| C=CC(=O)N1CCC(C(=O)NCC(=O)N2CCN(c3nc(-c4cnc(N)nc4C(F)F)nc(N4CCOCC4)n3)CC2)CC1 | binding, competition with immobilised ligand | 1 µM | 87% |
